Legend:
Rattus norvegicus = species: Rattus norvegicus; assay: Unbound clearance in Sprague-Dawley rat; type: ADME, organism-based; settings: in vivo
[1] = MRT in iv dosed Sprague-Dawley rat; type: ADME, organism-based; settings: in vivo
Outline: (§1)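 Male Sprague-Dawley rats with femoral vein, femoral artery and gastric catheters; noncrossover design, 2 rats per route; cassette dosing of up to five compounds. i.v. target 1 mg/kg in 5% DMSO/20% Cavitron (pH 4), infused over 30 min. Oral gastric bolus target 2 mg/kg in 5% DMSO/6% Cavitron (pH 4). Plasma sampled to 24 h and measured by HPLC−MS/MS. Noncompartmental analysis; F from dose-normalized AUC(0−∞) relative to mean i.v. AUC.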

[2] = Oral bioavailability in Sprague-Dawley rat; type: ADME, organism-based; settings: in vivo; outline: as §1
[3] = target: Transient receptor potential cation channel subfamily A member 1 (Homo sapiens, UniProt O75762); assay: Inhibition of TRPA1 (unknown origin)
[4] = target: Transient receptor potential cation channel subfamily V member 1 (Homo sapiens, UniProt Q8NER1); assay: Inhibition of TRPV1 (unknown origin)
[5] = target: Transient receptor potential cation channel subfamily M member 2 (Homo sapiens, UniProt O94759); assay: Inhibition of TRPM2 (unknown origin)
[6] = target: Transient receptor potential cation channel subfamily M member 4 (Homo sapiens, UniProt Q8TD43); assay: Inhibition of TRPM4 (unknown origin)
[7] = target: Transient receptor potential cation channel subfamily M member 8 (Homo sapiens, UniProt Q7Z2W7); assay: Inhibition of TRPM8 (unknown origin)
[8] = target: T1, Short transient receptor potential channel 3 (Homo sapiens, UniProt Q13507); assay: Inhibition of TRPC3 (unknown origin)
T1 sequence (Q13507 whole entry): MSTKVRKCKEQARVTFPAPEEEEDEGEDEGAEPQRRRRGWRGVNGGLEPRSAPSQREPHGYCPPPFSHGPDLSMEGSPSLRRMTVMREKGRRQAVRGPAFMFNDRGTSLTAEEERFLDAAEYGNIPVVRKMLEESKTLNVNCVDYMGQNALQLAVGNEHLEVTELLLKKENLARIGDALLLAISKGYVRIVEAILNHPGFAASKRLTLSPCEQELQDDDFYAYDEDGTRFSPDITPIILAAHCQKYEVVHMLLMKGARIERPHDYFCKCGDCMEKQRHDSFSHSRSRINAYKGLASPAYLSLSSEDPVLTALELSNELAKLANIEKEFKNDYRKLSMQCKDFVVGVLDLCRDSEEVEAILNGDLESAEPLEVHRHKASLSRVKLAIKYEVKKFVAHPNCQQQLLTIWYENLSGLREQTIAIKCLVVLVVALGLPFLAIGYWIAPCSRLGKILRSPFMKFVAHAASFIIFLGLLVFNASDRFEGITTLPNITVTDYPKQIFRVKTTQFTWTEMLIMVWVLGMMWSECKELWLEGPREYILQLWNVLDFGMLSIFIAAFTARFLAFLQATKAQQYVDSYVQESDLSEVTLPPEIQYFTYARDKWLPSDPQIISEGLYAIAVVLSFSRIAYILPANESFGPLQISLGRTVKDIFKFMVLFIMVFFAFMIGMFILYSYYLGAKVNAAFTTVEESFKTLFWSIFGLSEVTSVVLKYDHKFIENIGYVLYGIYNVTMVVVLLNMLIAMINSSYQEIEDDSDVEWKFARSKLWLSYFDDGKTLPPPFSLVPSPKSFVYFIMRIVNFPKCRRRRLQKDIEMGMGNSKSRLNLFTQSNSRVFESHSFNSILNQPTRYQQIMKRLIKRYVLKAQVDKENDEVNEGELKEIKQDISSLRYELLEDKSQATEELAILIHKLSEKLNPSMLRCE

[9] = target: T2, Short transient receptor potential channel 4 (Homo sapiens, UniProt Q9UBN4); assay: Inhibition of TRPC4 (unknown origin)
T2 sequence (Q9UBN4 whole entry): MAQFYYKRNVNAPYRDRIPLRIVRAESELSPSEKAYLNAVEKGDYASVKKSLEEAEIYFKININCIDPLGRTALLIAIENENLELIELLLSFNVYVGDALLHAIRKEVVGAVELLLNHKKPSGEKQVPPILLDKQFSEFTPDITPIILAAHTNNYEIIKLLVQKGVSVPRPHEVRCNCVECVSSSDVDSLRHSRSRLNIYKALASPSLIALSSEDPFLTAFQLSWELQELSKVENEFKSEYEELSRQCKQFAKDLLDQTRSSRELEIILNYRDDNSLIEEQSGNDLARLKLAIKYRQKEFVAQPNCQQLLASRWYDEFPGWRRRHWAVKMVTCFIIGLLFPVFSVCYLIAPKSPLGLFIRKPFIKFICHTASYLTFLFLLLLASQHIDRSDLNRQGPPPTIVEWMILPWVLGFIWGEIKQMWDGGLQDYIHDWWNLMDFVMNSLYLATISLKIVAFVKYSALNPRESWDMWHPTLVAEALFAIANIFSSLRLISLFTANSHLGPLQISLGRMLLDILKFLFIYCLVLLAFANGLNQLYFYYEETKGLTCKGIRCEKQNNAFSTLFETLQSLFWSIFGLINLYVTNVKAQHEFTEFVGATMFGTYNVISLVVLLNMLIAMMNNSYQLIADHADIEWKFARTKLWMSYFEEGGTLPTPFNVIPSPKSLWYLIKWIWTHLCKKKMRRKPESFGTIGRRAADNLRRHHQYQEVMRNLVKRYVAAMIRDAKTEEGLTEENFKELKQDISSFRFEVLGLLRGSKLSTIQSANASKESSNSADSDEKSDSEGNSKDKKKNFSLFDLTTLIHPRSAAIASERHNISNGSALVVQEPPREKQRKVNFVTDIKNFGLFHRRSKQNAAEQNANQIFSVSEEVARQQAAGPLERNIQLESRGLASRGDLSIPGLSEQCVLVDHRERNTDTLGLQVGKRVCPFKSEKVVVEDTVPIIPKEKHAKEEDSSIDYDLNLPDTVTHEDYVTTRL

[10] = Lipophilicity, log D of the compound by chromatography; type: physicochemical

Transient receptor potential cation channel subfamily M member 2, sequence (O94759 whole entry): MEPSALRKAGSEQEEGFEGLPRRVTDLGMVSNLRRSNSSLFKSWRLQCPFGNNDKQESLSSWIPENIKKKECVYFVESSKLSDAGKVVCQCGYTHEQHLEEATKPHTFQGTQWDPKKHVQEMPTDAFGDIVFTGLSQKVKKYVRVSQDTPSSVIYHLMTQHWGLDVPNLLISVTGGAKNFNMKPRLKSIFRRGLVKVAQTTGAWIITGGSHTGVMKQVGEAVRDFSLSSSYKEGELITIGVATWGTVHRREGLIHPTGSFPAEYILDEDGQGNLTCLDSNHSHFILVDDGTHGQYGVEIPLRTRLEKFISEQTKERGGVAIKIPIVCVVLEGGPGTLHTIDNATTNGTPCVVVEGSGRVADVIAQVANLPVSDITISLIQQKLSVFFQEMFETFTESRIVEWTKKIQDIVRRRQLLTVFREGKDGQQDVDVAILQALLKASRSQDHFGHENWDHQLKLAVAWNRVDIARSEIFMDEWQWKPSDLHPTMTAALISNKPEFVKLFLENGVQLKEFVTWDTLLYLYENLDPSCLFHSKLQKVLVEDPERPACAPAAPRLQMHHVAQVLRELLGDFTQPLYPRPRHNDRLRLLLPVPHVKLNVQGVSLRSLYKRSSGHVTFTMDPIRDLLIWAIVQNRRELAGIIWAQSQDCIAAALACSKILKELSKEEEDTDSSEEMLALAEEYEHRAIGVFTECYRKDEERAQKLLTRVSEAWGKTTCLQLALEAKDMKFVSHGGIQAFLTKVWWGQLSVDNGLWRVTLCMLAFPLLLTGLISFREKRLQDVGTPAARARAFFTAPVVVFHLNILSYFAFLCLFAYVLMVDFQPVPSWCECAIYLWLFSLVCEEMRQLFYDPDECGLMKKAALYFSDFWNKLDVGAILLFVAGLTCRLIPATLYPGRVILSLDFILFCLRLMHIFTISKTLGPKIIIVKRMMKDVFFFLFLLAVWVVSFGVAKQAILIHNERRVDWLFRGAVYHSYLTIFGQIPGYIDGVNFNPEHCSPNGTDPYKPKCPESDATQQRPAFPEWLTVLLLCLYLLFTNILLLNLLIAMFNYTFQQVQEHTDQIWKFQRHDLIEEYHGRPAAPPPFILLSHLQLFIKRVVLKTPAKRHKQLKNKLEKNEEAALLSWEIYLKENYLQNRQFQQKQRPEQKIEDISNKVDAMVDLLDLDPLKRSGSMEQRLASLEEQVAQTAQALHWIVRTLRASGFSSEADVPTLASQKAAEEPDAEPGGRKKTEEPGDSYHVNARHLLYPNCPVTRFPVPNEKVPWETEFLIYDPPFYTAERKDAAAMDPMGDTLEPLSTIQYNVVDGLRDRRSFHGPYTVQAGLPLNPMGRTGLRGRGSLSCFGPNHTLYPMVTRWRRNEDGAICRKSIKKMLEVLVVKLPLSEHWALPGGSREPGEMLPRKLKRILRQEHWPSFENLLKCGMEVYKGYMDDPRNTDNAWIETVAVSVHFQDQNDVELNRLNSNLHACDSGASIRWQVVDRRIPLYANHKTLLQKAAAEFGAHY
Transient receptor potential cation channel subfamily M member 4, sequence (Q8TD43 whole entry): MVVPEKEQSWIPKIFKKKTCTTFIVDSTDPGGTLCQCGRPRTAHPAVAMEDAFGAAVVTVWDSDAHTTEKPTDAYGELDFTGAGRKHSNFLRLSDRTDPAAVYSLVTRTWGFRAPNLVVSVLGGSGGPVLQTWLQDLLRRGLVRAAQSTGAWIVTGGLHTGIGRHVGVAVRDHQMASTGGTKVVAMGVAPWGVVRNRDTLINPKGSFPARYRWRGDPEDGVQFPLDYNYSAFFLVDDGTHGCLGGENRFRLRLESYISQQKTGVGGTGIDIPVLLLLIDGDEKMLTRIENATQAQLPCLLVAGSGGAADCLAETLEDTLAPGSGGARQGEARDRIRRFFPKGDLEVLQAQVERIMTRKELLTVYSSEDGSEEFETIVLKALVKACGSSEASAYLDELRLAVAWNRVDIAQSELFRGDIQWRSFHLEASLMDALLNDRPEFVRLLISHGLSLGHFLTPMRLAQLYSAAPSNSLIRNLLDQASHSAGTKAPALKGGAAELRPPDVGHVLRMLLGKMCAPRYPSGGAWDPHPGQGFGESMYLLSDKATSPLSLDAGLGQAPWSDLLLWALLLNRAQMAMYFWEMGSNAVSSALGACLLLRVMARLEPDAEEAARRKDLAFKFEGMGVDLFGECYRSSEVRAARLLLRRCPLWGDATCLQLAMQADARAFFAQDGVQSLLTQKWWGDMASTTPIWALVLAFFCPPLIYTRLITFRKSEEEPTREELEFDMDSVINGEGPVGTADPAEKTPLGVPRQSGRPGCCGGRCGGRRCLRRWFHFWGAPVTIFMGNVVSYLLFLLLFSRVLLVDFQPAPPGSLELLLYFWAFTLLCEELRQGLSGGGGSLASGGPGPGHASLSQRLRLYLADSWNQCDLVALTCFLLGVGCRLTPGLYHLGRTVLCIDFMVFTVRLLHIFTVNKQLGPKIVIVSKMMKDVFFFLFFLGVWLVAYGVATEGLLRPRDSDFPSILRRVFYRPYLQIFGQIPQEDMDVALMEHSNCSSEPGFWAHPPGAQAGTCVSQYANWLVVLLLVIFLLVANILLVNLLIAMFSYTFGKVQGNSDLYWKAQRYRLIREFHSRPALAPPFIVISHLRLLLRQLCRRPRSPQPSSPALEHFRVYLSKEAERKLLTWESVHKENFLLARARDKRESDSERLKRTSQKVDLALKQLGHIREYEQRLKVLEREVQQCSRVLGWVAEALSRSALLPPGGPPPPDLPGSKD
Transient receptor potential cation channel subfamily M member 8, sequence (Q7Z2W7 whole entry): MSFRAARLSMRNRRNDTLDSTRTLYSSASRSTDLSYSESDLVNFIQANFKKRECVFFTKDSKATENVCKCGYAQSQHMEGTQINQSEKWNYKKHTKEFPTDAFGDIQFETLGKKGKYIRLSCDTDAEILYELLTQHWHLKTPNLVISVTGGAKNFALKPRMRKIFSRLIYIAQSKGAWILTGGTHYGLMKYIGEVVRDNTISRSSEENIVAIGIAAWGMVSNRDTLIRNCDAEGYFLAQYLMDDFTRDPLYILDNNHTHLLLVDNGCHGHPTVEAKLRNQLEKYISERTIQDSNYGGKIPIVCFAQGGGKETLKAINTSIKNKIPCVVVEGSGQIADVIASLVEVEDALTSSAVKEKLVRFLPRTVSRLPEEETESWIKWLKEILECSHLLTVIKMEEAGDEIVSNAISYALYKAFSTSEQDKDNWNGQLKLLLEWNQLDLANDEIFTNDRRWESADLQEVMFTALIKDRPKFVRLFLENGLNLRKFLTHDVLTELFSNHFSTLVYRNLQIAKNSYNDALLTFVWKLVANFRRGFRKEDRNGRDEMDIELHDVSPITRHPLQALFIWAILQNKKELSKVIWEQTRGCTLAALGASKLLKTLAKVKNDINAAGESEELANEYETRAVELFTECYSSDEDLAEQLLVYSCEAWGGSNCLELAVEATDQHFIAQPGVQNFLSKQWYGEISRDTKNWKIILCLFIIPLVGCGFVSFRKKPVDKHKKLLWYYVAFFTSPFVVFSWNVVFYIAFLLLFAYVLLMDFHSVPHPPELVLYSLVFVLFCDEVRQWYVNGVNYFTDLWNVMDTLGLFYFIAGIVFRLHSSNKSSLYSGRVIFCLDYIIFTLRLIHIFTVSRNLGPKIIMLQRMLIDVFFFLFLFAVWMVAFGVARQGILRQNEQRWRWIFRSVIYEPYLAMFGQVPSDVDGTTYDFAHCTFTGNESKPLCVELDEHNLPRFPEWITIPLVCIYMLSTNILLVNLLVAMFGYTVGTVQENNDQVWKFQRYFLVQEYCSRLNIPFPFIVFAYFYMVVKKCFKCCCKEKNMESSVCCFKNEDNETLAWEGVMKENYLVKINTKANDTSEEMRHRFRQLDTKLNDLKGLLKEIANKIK
Transient receptor potential cation channel subfamily A member 1, sequence (O75762 whole entry): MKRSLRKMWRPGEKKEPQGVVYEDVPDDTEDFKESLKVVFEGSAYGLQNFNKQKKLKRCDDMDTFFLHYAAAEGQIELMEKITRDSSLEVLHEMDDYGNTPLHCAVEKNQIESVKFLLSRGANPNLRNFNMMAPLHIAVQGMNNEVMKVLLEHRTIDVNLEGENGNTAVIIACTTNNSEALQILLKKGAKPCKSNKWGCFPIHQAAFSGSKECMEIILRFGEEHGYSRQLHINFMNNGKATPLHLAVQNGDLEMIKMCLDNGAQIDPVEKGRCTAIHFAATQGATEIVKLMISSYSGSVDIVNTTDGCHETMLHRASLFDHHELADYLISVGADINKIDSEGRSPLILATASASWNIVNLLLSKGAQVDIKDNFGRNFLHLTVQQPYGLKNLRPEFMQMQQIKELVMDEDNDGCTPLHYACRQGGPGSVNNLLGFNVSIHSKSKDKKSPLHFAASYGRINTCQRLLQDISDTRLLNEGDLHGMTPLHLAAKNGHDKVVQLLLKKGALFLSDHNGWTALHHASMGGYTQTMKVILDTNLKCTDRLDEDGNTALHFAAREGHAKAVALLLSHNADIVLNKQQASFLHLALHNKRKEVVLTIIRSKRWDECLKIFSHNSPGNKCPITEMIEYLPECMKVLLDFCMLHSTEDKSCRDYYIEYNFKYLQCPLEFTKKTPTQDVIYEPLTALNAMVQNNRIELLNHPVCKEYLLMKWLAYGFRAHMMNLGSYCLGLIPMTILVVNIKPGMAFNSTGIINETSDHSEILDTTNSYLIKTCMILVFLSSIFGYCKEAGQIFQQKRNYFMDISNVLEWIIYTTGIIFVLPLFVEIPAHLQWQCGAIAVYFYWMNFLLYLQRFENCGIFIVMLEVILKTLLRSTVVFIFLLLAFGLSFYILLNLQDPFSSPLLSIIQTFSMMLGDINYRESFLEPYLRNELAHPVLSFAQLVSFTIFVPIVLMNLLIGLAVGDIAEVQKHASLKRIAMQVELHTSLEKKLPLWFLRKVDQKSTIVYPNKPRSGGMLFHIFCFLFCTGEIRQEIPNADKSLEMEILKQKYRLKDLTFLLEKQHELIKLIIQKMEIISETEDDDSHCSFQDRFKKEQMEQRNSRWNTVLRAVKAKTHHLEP

- CL free (Rattus norvegicus): 966 mL/min/kg
- MRT [1]: 54 min
- bioavailability [2]: 35%
- IC50 [3]: > 10 µM
- IC50 [4]: > 10 µM
- IC50 [5]: > 10 µM
- IC50 [7]: > 10 µM
- IC50 [8]: > 10 µM
- IC50 [9]: > 10 µM
- chromatographic logD [10]: 4.6
Structure (SMILES): N#Cc1ccc(O[C@H]2CN(S(=O)(=O)c3ccc(Cl)cc3Cl)C[C@@]2(O)CO)cc1F
- IC50 [6]: > 10 µM
